This is a sample that favours compounds with a hit; in the whole collection about 1.9% have one here.
UBC9 SUMO inh: blocks human SUMOylation mediated by UBC9; AID 2006; hit rate 0.36% among 290,000; inhibition, % at 35 µM; HTRF SUMOylation assay, SAE1/SAE2 + UBC9, in vitro; in the data active = inhibition above about 50%, passing the limit was not always enough
VIM-2 inhibitor: blocks Pseudomonas aeruginosa VIM-2 metallo-beta-lactamase; purified VIM-2, nitrocefin hydrolysis, epi-absorbance fluorescence; inhibition, % at 5.6 µM; hit rate 0.89% among 290,000; AID 1527;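 active = inhibition above the mean of all tested compounds plus 3 SD, cutoff set per screening run, cut at about 7.5% in these data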;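 note: red hydrolysis product quenches plate fluorescence so inhibitors raise well fluorescence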
Fh CTSL1 inh: counter-screen for PFM18AAP inhibitors: inhibitors of F. hepatica cathepsin L1 | recombinant F. hepatica cathepsin L1, Z-Leu-Arg-MCA fluorescence | inhibition, % at 5.96 µM | hit rate 0.49% among 300,000 | AID 1906;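 active = inhibition above the mean of all tested compounds plus 3 SD, set per screening campaign, cut at about 17% in these data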
T cell HTS: modulates CD8 T cell binding to vesicles; response (vesicle binding), % at 7 µM; hit rate 0.068% among 330,000; AID 2052; 2C CD8+ T cell-vesicle binding, flow cytometry; active compounds read low;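 active = response, share of CD8 T cells binding vesicles, and their 90th percentile fluorescence all below set limits, cut at about 80% in these data, passing the limit was not always enough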;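 note: values below 100% mean blocked vesicle binding to the CD8+ T cells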
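Assay system – 2C mouse CD8+ T cells · Also added – QL9-loaded Drosophila micro-vesicles · Timing – Cell–vesicle co-incubation 1.5 h at 37 °C, staining 20 min on ice · Signal – flow cytometry of vesicle-bound cells · Measure – percent CD8+ FL2 mean versus row control · Controls – Peptide-free naked vesicles (low) and QL9 vesicles with 0.7% DMSO vehicle (high)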
p-CIP stab down: p/CIP protein destabilization; AID 1984; F442A p/CIP-EGFP cells, EGFP fluorescence, 16 h; Q05BA5; hit rate 0.01% among 290,000; decrease of EGFP signal, % at 10 µM;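 active = EGFP signal decrease of at least 30% at 10 µM or well 3 SD below plate mean, unless failing retest; inactive = the rest, including hits failing retest or dose response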
IMP-1 inhibitor: blocks Pseudomonas aeruginosa IMP-1 metallo-beta-lactamase. purified IMP-1, nitrocefin hydrolysis, epi-absorbance fluorescence. hit rate 0.45% among 290,000. inhibition, % at 5.6 µM;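 active = inhibition above the mean plus 3 SD of all compounds in the same screening run, cut at about 4.5% in these data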
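System: Purified recombinant IMP-1 metallo-beta-lactamase enzyme | Measured by: Fluorescence quenching readout, ex 480/em 530 nm | Replication: Singlicate | Incubation: 15 min preincubation plus 25 min reaction at 25 °C | Evaluation: Percent inhibition from optical density relative to buffer-blank wells | Benchmarks: DMSO with and without IMP-1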
Numbers stand for hits; . = inactive; / = no result given.

SMILES	UBC9 SUMO inh	VIM-2 inhibitor	Fh CTSL1 inh	T cell HTS	p-CIP stab down	IMP-1 inhibitor
CC(C)Cn1c(-c2csc(C(C)C)c2)n[nH]c1=S	.	.	.	.	.	.
COc1ccccc1C(=O)COC(=O)Cn1nc(C)c([N+](=O)[O-])c1C	/	/	.	.	/	/
Cc1ccc(NC(=O)COC(=O)CCc2c[nH]c3ccccc23)c(C)c1	/	/	/	0.0	/	/
Cc1ccccc1CN1CCN(Cc2cc(=O)c3ccccc3[nH]2)CC1CCO (stereo not given)	.	.	.	.	.	8.3
CC1(C)Cc2c(c(-c3ccco3)nc3sc4c(NCCCO)ncnc4c23)CO1	.	.	.	.	.	9.3
O=c1c2ccccc2ncn1-c1cccc(Cl)c1	.	.	.	.	.	35.6
CO/N=C/CC(=O)c1cnc(-c2ccc(Cl)cc2)s1	.	.	.	.	.	.
S=c1nc(C2CC2)[nH]c2ccccc12	.	10.7	.	.	.	.
Cc1sc2nc(SCC(=O)N3CCN(CCO)CC3)n(-c3ccccc3)c(=O)c2c1C	.	24	.	.	.	.
O=C(Cc1nnc(NC(=O)c2ccccc2)s1)N/N=C/c1ccco1	.	.	.	0.0	.	.
CCn1c(C)c(C(=O)c2ccccc2)c(C#N)c1C(=O)O	.	.	18	.	.	.
Cc1ccc2c(c1)c1nc3ccccc3nc1n2CCN1CCOCC1	.	.	.	.	.	.
O=C(N=Nc1c(O)n(Cc2ccccc2)c2ccccc12)c1ccncc1	.	11	.	.	.	.
O=C(COC(=O)CCC(=O)c1cccs1)NC(=O)c1ccc(OC(F)F)cc1	.	.	.	.	.	4.8
COc1cccc(/C=C2\SC(=S)N(CCC(=O)NNC(=O)c3ccccc3OC)C2=O)c1	.	.	.	.	.	.
CN(CC(=O)Nc1cccc2ccccc12)C(=O)c1ccc(F)cc1F	/	/	/	.	/	/
Cc1ccccc1N1C(=O)C(Cc2ccc(F)cc2)S/C1=C(\C#N)C(N)=O (stereo not given)	.	.	.	.	.	.
COc1ccc(C(=N/O)/C(=N/O)c2ccc(OC)cc2)cc1	.	.	.	.	.	.
O=[N+]([O-])c1ccc(N/N=C/c2cccc(O)c2O)c(S(=O)(=O)N2CCOCC2)c1	51	.	.	.	.	.
C=CCC(NCc1ccccc1)c1ccccc1 (stereo not given)	.	.	.	.	.	.
O=C(CCC(=O)N(CC(=O)NC1CCCC1)c1cccc(F)c1)Nc1nccs1	.	.	.	.	.	.
COC(=O)CSc1nnc(-c2ccco2)n1-c1ccc(C)cc1	.	.	.	.	.	6.0
COCCNC(=O)CCc1c(C)nc2nc(-c3cc(OC)cc(OC)c3)nn2c1C	.	.	.	.	.	.
COc1ccc(NC(=O)C2(S(=O)(=O)c3ccc(C)cc3)CC2)cc1	.	.	.	.	.	.
Cc1cc(C(=O)N/N=C/c2ccc(-c3ccccc3Cl)o2)n[nH]1	.	.	.	.	.	.
SMILES	UBC9 SUMO inh	VIM-2 inhibitor	Fh CTSL1 inh	T cell HTS	p-CIP stab down	IMP-1 inhibitor
Cc1ccc(NC(=O)/C(C#N)=C/c2cn(CC(=O)NCc3ccco3)c3ccccc23)cc1C	62.4	.	.	.	.	.
CN(C)S(=O)(=O)c1cccc(NC(=S)NCCCn2ccnc2)c1	.	.	17.4	.	.	.
CCN(CC)CCNC(=O)c1ccc(Cl)c(S(=O)(=O)Nc2ccccc2OC)c1	.	.	.	.	.	5.4
Cc1cccc(C(=O)NCC(=O)OCC(=O)N(C)CC(=O)Nc2ccc(F)cc2)c1	/	/	40	.	/	/
Cc1ccc(S(=O)(=O)N2CCN(C(=O)COC(=O)CCOc3ccc(C(C)(C)C)cc3)CC2)cc1	/	/	.	.	/	/
O=C(Nc1ccc(S(=O)(=O)Nc2cnc3ccccc3n2)cc1)c1ccc([N+](=O)[O-])cc1Cl	.	.	.	.	.	.
Cc1cc(Cl)c(OCCCN2CCCCC2)c(Br)c1	.	.	.	72.5	.	.
Cc1ccc(C)c(NC(=O)CN(C)C(=O)C2CCN(C(=O)Nc3ccccc3)CC2)c1	/	/	17	.	/	/
O=C1c2ccccc2S(=O)(=O)N1CC(O)COc1ccc(Br)cc1 (stereo not given)	.	.	.	.	.	5.3
Cc1ccccc1C(=O)N1CCN(c2ccc(NC(=O)c3ccc([N+](=O)[O-])o3)cc2)CC1	.	.	.	.	.	.
O=C(Nc1c(-c2ccccc2)nc2ccccn12)c1cccc(F)c1	.	.	.	.	.	.
Cc1c2c(n3c(nc4ccccc43)c1C#N)N(Cc1cccnc1)CC2	/	9.6	/	/	/	.
